Test results published in ChEMBL document CHEMBL5120933, “Direct-to-Biology Accelerates PROTAC Synthesis and the Evaluation of Linker Effects on Permeability and Degradation” (ACS Med Chem Lett, 2022).

Biological target: Bromodomain-containing protein 4 (Homo sapiens) (UniProt O60885)
Experiment: Relative binding affinity to BRD4 (unknown origin)
Conditions: not given

| relative binding affinity (RBA) | Structure (SMILES) |
| --- | --- |
| 25 | Cc1sc2c(c1C)C(c1ccc(Cl)cc1)=N[C@@H](CC(=O)N[C@H]1C[C@H](N(C)C(=O)COc3cccc4c3C(=O)N(C3CCC(=O)NC3=O)C4=O)C1)c1nnc(C)n1-2 (stereo not given in full) |
| 9.6 | Cc1sc2c(c1C)C(c1ccc(Cl)cc1)=N[C@@H](CC(=O)N(C)CCOCCNC(=O)COc1cccc3c1C(=O)N(C1CCC(=O)NC1=O)C3=O)c1nnc(C)n1-2 (stereo not given in full) |
| 2.3 | Cc1sc2c(c1C)C(c1ccc(Cl)cc1)=N[C@@H](CC(=O)N1CCN(c3ncc(OC4CCN(C(=O)COc5cccc6c5C(=O)N(C5CCC(=O)NC5=O)C6=O)CC4)cn3)CC1)c1nnc(C)n1-2 (stereo not given in full) |
| 0.9 | Cc1ccc(C(=O)N2CCC(Oc3cnc(N4CCN(C(=O)C[C@@H]5N=C(c6ccc(Cl)cc6)c6c(sc(C)c6C)-n6c(C)nnc65)CC4)nc3)CC2)cc1N1CCC(=O)NC1=O |
| 5 | Cc1ccc(C(=O)NCCOCCN(C)C(=O)C[C@@H]2N=C(c3ccc(Cl)cc3)c3c(sc(C)c3C)-n3c(C)nnc32)cc1N1CCC(=O)NC1=O |
| 0.9 | Cc1ccc(C(=O)N(C)CCN2CCN(C(=O)C[C@@H]3N=C(c4ccc(Cl)cc4)c4c(sc(C)c4C)-n4c(C)nnc43)CC2)cc1N1CCC(=O)NC1=O |
| 25 | Cc1sc2c(c1C)C(c1ccc(Cl)cc1)=N[C@@H](CC(=O)N1CCN(CCN(C)C(=O)COc3cccc4c3C(=O)N(C3CCC(=O)NC3=O)C4=O)CC1)c1nnc(C)n1-2 (stereo not given in full) |

| Structure (SMILES) | relative binding affinity (RBA) |
| --- | --- |
| Cc1ccc(C(=O)N(C)[C@H]2C[C@H](NC(=O)C[C@@H]3N=C(c4ccc(Cl)cc4)c4c(sc(C)c4C)-n4c(C)nnc43)C2)cc1N1CCC(=O)NC1=O | 6.4 |

Test system: HEK293
Experiment: Cytotoxicity against human HEK293 cells assessed as inhibition of cell viability at 12 uM incubated for 30 mins by cell titer-glo assay relative to control
Format: functional
Conditions: HEK293, 0.5 h

| Structure (SMILES) | Emax at 12 µM |
| --- | --- |
| Cc1sc2c(c1C)C(c1ccc(Cl)cc1)=N[C@@H](CC(=O)NCCCCNC(=O)COc1cccc3c1C(=O)N(C1CCC(=O)NC1=O)C3=O)c1nnc(C)n1-2 (stereo in doubt; form 2) | 21.7% |

Biological target: Protein cereblon/Bromodomain-containing protein 4 (Homo sapiens, UniProt O60885+Q96SW2)
Sequence (Q96SW2 whole entry, looked up, other chains not shown): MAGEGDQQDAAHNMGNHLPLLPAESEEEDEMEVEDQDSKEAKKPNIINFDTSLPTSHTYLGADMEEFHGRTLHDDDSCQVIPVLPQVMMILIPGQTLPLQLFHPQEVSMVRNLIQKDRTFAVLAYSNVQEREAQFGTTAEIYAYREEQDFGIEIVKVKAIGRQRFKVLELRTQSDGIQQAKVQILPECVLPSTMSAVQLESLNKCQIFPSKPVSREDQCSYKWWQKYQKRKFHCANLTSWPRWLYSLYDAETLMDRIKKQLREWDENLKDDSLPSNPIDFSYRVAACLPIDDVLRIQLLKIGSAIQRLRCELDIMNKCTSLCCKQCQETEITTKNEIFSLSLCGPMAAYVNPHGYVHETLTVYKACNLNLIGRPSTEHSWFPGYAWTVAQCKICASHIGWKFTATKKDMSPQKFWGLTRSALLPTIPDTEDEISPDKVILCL
Experiment: PROTAC activity at […]/BRD4 in human HEK293T cells assessed as degradation of BRD4 incubated for 24 hrs by HiBiT assay
Format: cell-based
Conditions: not given

| DC50 | Structure (SMILES) |
| --- | --- |
| > 21700 nM | Cc1ccc(C(=O)O)cc1N1CCC(=O)NC1=O |
| 110 nM | Cc1sc2c(c1C)C(c1ccc(Cl)cc1)=N[C@@H](CC(=O)N[C@H]1C[C@H](N(C)C(=O)COc3cccc4c3C(=O)N(C3CCC(=O)NC3=O)C4=O)C1)c1nnc(C)n1-2 (stereo not given in full) |
| > 50000 nM | O=C1CCC(N2C(=O)c3cccc(OCC(=O)ON4C(=O)CCC4=O)c3C2=O)C(=O)N1 (stereo not given) |
| > 50000 nM | O=C1CCC(=O)N1O |
| 7100 nM | Cc1sc2c(c1C)C(c1ccc(Cl)cc1)=N[C@@H](CC(=O)N(C)CCOCCNC(=O)COc1cccc3c1C(=O)N(C1CCC(=O)NC1=O)C3=O)c1nnc(C)n1-2 (stereo not given in full) |
| 6 nM | Cc1sc2c(c1C)C(c1ccc(Cl)cc1)=N[C@@H](CC(=O)N1CCN(c3ncc(OC4CCN(C(=O)COc5cccc6c5C(=O)N(C5CCC(=O)NC5=O)C6=O)CC4)cn3)CC1)c1nnc(C)n1-2 (stereo not given in full) |
| > 50000 nM | Cc1ccc(C(=O)ON2C(=O)CCC2=O)cc1N1CCC(=O)NC1=O |
| 20 nM | Cc1ccc(C(=O)N2CCC(Oc3cnc(N4CCN(C(=O)C[C@@H]5N=C(c6ccc(Cl)cc6)c6c(sc(C)c6C)-n6c(C)nnc65)CC4)nc3)CC2)cc1N1CCC(=O)NC1=O |
| 23 nM | Cc1ccc(C(=O)NCCOCCN(C)C(=O)C[C@@H]2N=C(c3ccc(Cl)cc3)c3c(sc(C)c3C)-n3c(C)nnc32)cc1N1CCC(=O)NC1=O |
| 88 nM | Cc1ccc(C(=O)N(C)CCN2CCN(C(=O)C[C@@H]3N=C(c4ccc(Cl)cc4)c4c(sc(C)c4C)-n4c(C)nnc43)CC2)cc1N1CCC(=O)NC1=O |
| 241 nM | Cc1sc2c(c1C)C(c1ccc(Cl)cc1)=N[C@@H](CC(=O)N1CCN(CCN(C)C(=O)COc3cccc4c3C(=O)N(C3CCC(=O)NC3=O)C4=O)CC1)c1nnc(C)n1-2 (stereo not given in full) |
| > 50000 nM | O=C(O)COc1cccc2c1C(=O)N(C1CCC(=O)NC1=O)C2=O (stereo not given) |

| Structure (SMILES) | DC50 |
| --- | --- |
| Cc1sc2c(c1C)C(c1ccc(Cl)cc1)=N[C@@H](CC(=O)O)c1nnc(C)n1-2 | > 50000 nM |
| Cc1sc2c(c1C)C(c1ccc(Cl)cc1)=N[C@@H](CC(=O)ON1C(=O)CCC1=O)c1nnc(C)n1-2 | > 50000 nM |
| Cc1ccc(C(=O)N(C)[C@H]2C[C@H](NC(=O)C[C@@H]3N=C(c4ccc(Cl)cc4)c4c(sc(C)c4C)-n4c(C)nnc43)C2)cc1N1CCC(=O)NC1=O | > 20000 nM |

Test system: HEK293
Experiment: Cytotoxicity against permeabilized HEK293 cells assessed as inhibition of cell viability incubated for 30 mins in presence of CRBN-tracer by nanoBRET assay
Format: functional, cell-based, Homo sapiens
Conditions: Homo sapiens, HEK293, 0.5 h
Outline: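 Transfected HEK293 cells (NanoLuc-CRBN plus DDB1), thawed from frozen into phenol-red-free Opti-MEM (500,000 cells/mL). Wells held CRBN-tracer (7.5 nL) and 11-pt 3-fold titrations (50 uM top assay concentration); 18 uL cells added, then 2 uL 0.5 mg/mL digitonin, 30 min at room temperature. NanoBRET substrate 1:166, no extracellular inhibitor; BRET luminescence at 450-480 nm and 610-LP.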

| Structure (SMILES) | IC50 |
| --- | --- |
| Cc1ccc(C(=O)O)cc1N1CCC(=O)NC1=O | 1940 nM |
| O=C1CCC(N2C(=O)c3cccc(OCC(=O)ON4C(=O)CCC4=O)c3C2=O)C(=O)N1 (stereo not given) | 1050 nM |
| Cc1sc2c(c1C)C(c1ccc(Cl)cc1)=N[C@@H](CC(=O)O)c1nnc(C)n1-2 | > 50000 nM |
| O=C1CCC(=O)N1O | > 50000 nM |
| Cc1sc2c(c1C)C(c1ccc(Cl)cc1)=N[C@@H](CC(=O)ON1C(=O)CCC1=O)c1nnc(C)n1-2 | > 50000 nM |
| Cc1ccc(C(=O)ON2C(=O)CCC2=O)cc1N1CCC(=O)NC1=O | 6040 nM |
| Cc1sc2c(c1C)C(c1ccc(Cl)cc1)=N[C@@H](CC(=O)NCCCCNC(=O)COc1cccc3c1C(=O)N(C1CCC(=O)NC1=O)C3=O)c1nnc(C)n1-2 (stereo in doubt; form 1) | 90 nM |
| O=C(O)COc1cccc2c1C(=O)N(C1CCC(=O)NC1=O)C2=O (stereo not given) | 830 nM |

Same assay, conditions: hek293

| Structure (SMILES) | IC50 |
| --- | --- |
| Cc1sc2c(c1C)C(c1ccc(Cl)cc1)=N[C@@H](CC(=O)NCCCCNC(=O)COc1cccc3c1C(=O)N(C1CCC(=O)NC1=O)C3=O)c1nnc(C)n1-2 (stereo in doubt; form 2) | 56 nM |

Test system: HEK293
Experiment: Cytotoxicity against human HEK293 cells assessed as inhibition of cell viability incubated for 24 hrs by cell titer-glo assay
Conditions: HEK293, 24 h

| Structure (SMILES) | EC50 |
| --- | --- |
| Cc1ccc(C(=O)O)cc1N1CCC(=O)NC1=O | > 50 µM |
| O=C1CCC(N2C(=O)c3cccc(OCC(=O)ON4C(=O)CCC4=O)c3C2=O)C(=O)N1 (stereo not given) | > 50 µM |
| Cc1sc2c(c1C)C(c1ccc(Cl)cc1)=N[C@@H](CC(=O)O)c1nnc(C)n1-2 | > 50 µM |
| O=C1CCC(=O)N1O | > 50 µM |
| Cc1sc2c(c1C)C(c1ccc(Cl)cc1)=N[C@@H](CC(=O)ON1C(=O)CCC1=O)c1nnc(C)n1-2 | > 50 µM |
| Cc1ccc(C(=O)ON2C(=O)CCC2=O)cc1N1CCC(=O)NC1=O | > 50 µM |
| O=C(O)COc1cccc2c1C(=O)N(C1CCC(=O)NC1=O)C2=O (stereo not given) | > 50 µM |

Test system: HEK293
Experiment: Cytotoxicity against human HEK293 cells assessed as inhibition of cell viability at […] incubated for 30 mins by cell titer-glo assay relative to control
Format: functional
Conditions: 0.5 h

| Structure (SMILES) | Emax |
| --- | --- |
| Cc1sc2c(c1C)C(c1ccc(Cl)cc1)=N[C@@H](CC(=O)O)c1nnc(C)n1-2 | 14.23% |

Same assay, conditions: Homo sapiens, HEK293, 0.5 h, read-out: Emax

| Structure (SMILES) | Emax |
| --- | --- |
| Cc1ccc(C(=O)O)cc1N1CCC(=O)NC1=O | 7.84% |
| O=C1CCC(N2C(=O)c3cccc(OCC(=O)ON4C(=O)CCC4=O)c3C2=O)C(=O)N1 (stereo not given) | 11.9% |
| O=C1CCC(=O)N1O | 10.8% |
| Cc1sc2c(c1C)C(c1ccc(Cl)cc1)=N[C@@H](CC(=O)ON1C(=O)CCC1=O)c1nnc(C)n1-2 | 5.26% |
| Cc1ccc(C(=O)ON2C(=O)CCC2=O)cc1N1CCC(=O)NC1=O | 9.24% |
| O=C(O)COc1cccc2c1C(=O)N(C1CCC(=O)NC1=O)C2=O (stereo not given) | 7.58% |

Test system: HEK293
Experiment: Cytotoxicity against human HEK293 cells assessed as inhibition of cell viability incubated for 30 mins in presence of CRBN-tracer by nanoBRET assay
Format: functional, cell-based
Conditions: Homo sapiens, HEK293, 0.5 h

| Structure (SMILES) | IC50 |
| --- | --- |
| Cc1ccc(C(=O)O)cc1N1CCC(=O)NC1=O | > 50000 nM |
| Cc1sc2c(c1C)C(c1ccc(Cl)cc1)=N[C@@H](CC(=O)N[C@H]1C[C@H](N(C)C(=O)COc3cccc4c3C(=O)N(C3CCC(=O)NC3=O)C4=O)C1)c1nnc(C)n1-2 (stereo not given in full) | 89 nM |
| O=C1CCC(N2C(=O)c3cccc(OCC(=O)ON4C(=O)CCC4=O)c3C2=O)C(=O)N1 (stereo not given) | 7420 nM |
| Cc1sc2c(c1C)C(c1ccc(Cl)cc1)=N[C@@H](CC(=O)O)c1nnc(C)n1-2 | > 50000 nM |
| O=C1CCC(=O)N1O | > 50000 nM |
| Cc1sc2c(c1C)C(c1ccc(Cl)cc1)=N[C@@H](CC(=O)ON1C(=O)CCC1=O)c1nnc(C)n1-2 | > 50000 nM |
| Cc1sc2c(c1C)C(c1ccc(Cl)cc1)=N[C@@H](CC(=O)N(C)CCOCCNC(=O)COc1cccc3c1C(=O)N(C1CCC(=O)NC1=O)C3=O)c1nnc(C)n1-2 (stereo not given in full) | 1600 nM |
| Cc1sc2c(c1C)C(c1ccc(Cl)cc1)=N[C@@H](CC(=O)N1CCN(c3ncc(OC4CCN(C(=O)COc5cccc6c5C(=O)N(C5CCC(=O)NC5=O)C6=O)CC4)cn3)CC1)c1nnc(C)n1-2 (stereo not given in full) | 70 nM |
| Cc1ccc(C(=O)ON2C(=O)CCC2=O)cc1N1CCC(=O)NC1=O | 22200 nM |
| Cc1ccc(C(=O)N2CCC(Oc3cnc(N4CCN(C(=O)C[C@@H]5N=C(c6ccc(Cl)cc6)c6c(sc(C)c6C)-n6c(C)nnc65)CC4)nc3)CC2)cc1N1CCC(=O)NC1=O | 100 nM |
| Cc1ccc(C(=O)NCCOCCN(C)C(=O)C[C@@H]2N=C(c3ccc(Cl)cc3)c3c(sc(C)c3C)-n3c(C)nnc32)cc1N1CCC(=O)NC1=O | 3200 nM |
| Cc1ccc(C(=O)N(C)CCN2CCN(C(=O)C[C@@H]3N=C(c4ccc(Cl)cc4)c4c(sc(C)c4C)-n4c(C)nnc43)CC2)cc1N1CCC(=O)NC1=O | 4500 nM |
| Cc1sc2c(c1C)C(c1ccc(Cl)cc1)=N[C@@H](CC(=O)N1CCN(CCN(C)C(=O)COc3cccc4c3C(=O)N(C3CCC(=O)NC3=O)C4=O)CC1)c1nnc(C)n1-2 (stereo not given in full) | 71 nM |
| Cc1ccc(C(=O)N(C)[C@H]2C[C@H](NC(=O)C[C@@H]3N=C(c4ccc(Cl)cc4)c4c(sc(C)c4C)-n4c(C)nnc43)C2)cc1N1CCC(=O)NC1=O | 2100 nM |
| O=C(O)COc1cccc2c1C(=O)N(C1CCC(=O)NC1=O)C2=O (stereo not given) | > 50000 nM |

Same assay, conditions: hek293

| Structure (SMILES) | IC50 |
| --- | --- |
| Cc1sc2c(c1C)C(c1ccc(Cl)cc1)=N[C@@H](CC(=O)NCCCCNC(=O)COc1cccc3c1C(=O)N(C1CCC(=O)NC1=O)C3=O)c1nnc(C)n1-2 (stereo in doubt; form 2) | 930 nM |
| Cc1sc2c(c1C)C(c1ccc(Cl)cc1)=N[C@@H](CC(=O)NCCCCNC(=O)COc1cccc3c1C(=O)N(C1CCC(=O)NC1=O)C3=O)c1nnc(C)n1-2 (stereo in doubt; form 1) | 2200 nM |

Test system: HEK293
Experiment: Cytotoxicity against human HEK293 cells assessed as inhibition of cell viability at 10 uM incubated for 30 mins by cell titer-glo assay relative to control
Format: functional
Conditions: HEK293, 0.5 h

| Structure (SMILES) | Emax at 10 µM |
| --- | --- |
| Cc1sc2c(c1C)C(c1ccc(Cl)cc1)=N[C@@H](CC(=O)NCCCCNC(=O)COc1cccc3c1C(=O)N(C1CCC(=O)NC1=O)C3=O)c1nnc(C)n1-2 (stereo in doubt; form 1) | 25.2% |
